Experimental data as given in ChEMBL document CHEMBL1926589, “2-Anilinonicotinyl linked 2-aminobenzothiazoles and [1,2,4]triazolo[1,5-b] [1,2,4]benzothiadiazine conjugates as potential mitochondrial apoptotic inducers” (Bioorg Med Chem, 2011).
pIC50: −log10 of the molar value. Active and inactive are the calls of the source. The calls are words filed in the database; no cut-off is given here.

Key:
HL-60 [1] = assay: Cell cycle arrest in human HL60 cells assessed as accumulation at G1 phase at 1 uM after 24 hrs using propidium iodide staining by flow cytometry; format: functional, cell-based
Procedure, shortened: (§1)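 HL-60 cells (1 x 10^5 per 1.5 mL) treated 24 h, then fixed in 70% cold ethanol at −20 °C overnight. RNase digestion (400 µg/ml) at 37 °C for 45 min, then propidium iodide (10 µg/ml) for 30 min. Flow cytometry on 10,000 events, FL2-A vs FL2-W, with doublet discrimination. Sub-G0 (hypodiploid) peak taken as apoptotic cells. Mean ± SD of three independent experiments.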

IMR-32 = assay: Growth inhibition of human IMR32 cells at 10 uM by sulforhodamine B assay; format: functional; conditions: read-out: GI
Procedure, shortened: (§2)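 Single-dose 10 µM screen by sulforhodamine B assay, reported as percent inhibition of cell proliferation. Cells grown in medium with 10% heat-inactivated FBS at 37 °C, 5% CO2, and treated at about 70% confluence or in log phase. Compounds dissolved in DMSO; controls received vehicle (<0.5% v/v).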

HL-60 [2] = assay: Induction of NO production in human HL60 cells at 1 uM after 24 hrs using DAF-2DA fluorescent dye based flow cytometric analysis; format: functional, cell-based
Procedure, shortened: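 HL-60 cells (1 x 10^5 per 1.5 mL) preloaded 30 min with 10 µM DAF-2-DA before treatment. After 24 h exposure, cells were washed and read by flow cytometry in FL-1 as NO-positive population. Mean ± SD of three independent experiments.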

HL-60 [3] = assay: Induction of apoptosis in human HL60 cells assessed as PARP cleavage at 1 uM after 24 hrs by Western blotting; format: functional, cell-based
Procedure, shortened: (§3)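 HL-60 cells treated 24 h and lysed in RIPA buffer on ice; protein measured by Bradford against a BSA standard. 50 µg resolved by SDS-PAGE and transferred to PVDF, blocked in 5% milk/TBST, then primary antibodies 1:1000 for 2 h and HRP secondary 1:1000 for 1 h. ECL detection with β-actin as loading control; bands quantified by densitometry.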

HeLa = assay: Induction of apoptosis in human HeLa cells assessed as DNA ladder formation at 10 uM after 24 hrs by agarose gel electrophoresis; format: functional, cell-based
Procedure, shortened: (§4)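 Cells treated 24 h, then 2 x 10^6 cells lysed (Triton X-100 buffer, pH 8.0) with RNase at 37 °C for 90 min and proteinase-K at 50 °C for 1 h. DNA phenol/chloroform-extracted and ethanol-precipitated, then run on 1.8% agarose at 50 V for 1.5 h in TAE. Ladders viewed under UV.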

HL-60 [4] = assay: Cell cycle arrest in human HL60 cells assessed as accumulation at sub-G0 phase measuring DNA damage at 1 uM after 24 hrs using propidium iodide staining by flow cytometry (reference value: 1%); format: functional; procedure, shortened: as §1
HL-60 [5] = assay: Induction of apoptosis in human HL60 cells assessed as early apoptotic cells at 1 uM after 24 hrs using Annexin V-FITC and propidium iodide staining by flow cytometry relative to control; format: functional
Procedure, shortened: (§5)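 HL-60 cells (1 x 10^5 per 1.5 mL) treated 24 h, washed twice in PBS and stained in binding buffer with annexin V-FITC and PI. Flow cytometry with FITC in FL-1 (530 nm) and PI in FL-2 (585 nm), using quadrant statistics: lower right taken as apoptotic, upper right as post-apoptotic necrotic. Representative of three independent experiments.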

HL-60 [6] = assay: Induction of apoptosis in human HL60 cells assessed as late apoptotic cells at 1 uM after 24 hrs using Annexin V-FITC and propidium iodide staining by flow cytometry relative to control; format: functional; procedure, shortened: as §5
OVCAR-5 = assay: Growth inhibition of human OVCAR5 cells at 10 uM by sulforhodamine B assay; format: functional; conditions: read-out: GI; procedure, shortened: as §2
[7] = Therapeutic ratio of IC50 for african green monkey CV1 cells to IC50 for human HL60 cells; format: ADME, cell-based, HL-60; conditions: CV1 cells and HL60 cells, read-out: Ratio IC50
DU-145 = assay: Growth inhibition of human DU145 cells at 10 uM by sulforhodamine B assay; format: functional; conditions: read-out: GI; procedure, shortened: as §2
HL-60 [8] = assay: Induction of apoptosis in human HL60 cells assessed as caspase8 activation using IETD-AFC as substrate at 1 uM after 24 hrs by fluorimetry relative to control; format: functional
Procedure, shortened: (§6)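 HL-60 cells (2 x 10^6) treated 24 h, washed and lysed. Caspase-3, -8 and -9 activities in lysates measured fluorometrically with a commercial caspase fluorescent assay kit. Two independent experiments, each in duplicate.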

HL-60 [9] = assay: Cell cycle arrest in human HL60 cells assessed as accumulation at G2/M phase at 1 uM after 24 hrs using propidium iodide staining by flow cytometry; format: functional, cell-based; procedure, shortened: as §1
HL-60 [10] = assay: Induction of apoptosis in human HL60 cells assessed as DNA ladder formation at 10 uM after 24 hrs by agarose gel electrophoresis; format: functional, cell-based; procedure, shortened: as §4
HL-60 [11] = assay: Inhibition of HSP-90 expression in human HL60 cells at 1 uM after 24 hrs by Western blotting; format: functional, cell-based; procedure, shortened: as §3
HL-60 [12] = assay: Growth inhibition of human HL60 cells after 48 hrs by MTT assay; format: functional, cell-based; conditions: HL-60, 48 h
HL-60 [13] = assay: Inhibition of Bcl-2 expression in human HL60 cells at 1 uM after 24 hrs by Western blotting; format: functional, cell-based; procedure, shortened: as §3
HL-60 [14] = assay: Induction of apoptosis in human HL60 cells assessed as increase of reactive oxygen species level at 1 uM after 24 hrs using DCFH-DA fluorescent dye based flow cytometric analysis relative to control; format: functional
Procedure, shortened: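 HL-60 cells (1 x 10^5 per 1.5 mL) treated 24 h, then loaded with 10 µM H2DCFDA for 30 min at 37 °C. Washed twice in PBS and read in FL-1 (530 nm). Percentage of DCF-positive cells determined; mean ± SD of three experiments.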

HCT-15 = assay: Growth inhibition of human HCT15 cells at 10 uM by sulforhodamine B assay; format: functional; conditions: read-out: GI; procedure, shortened: as §2
SK-N-SH = assay: Growth inhibition of human SK-N-SH cells at 10 uM by sulforhodamine B assay; format: functional; conditions: read-out: GI; procedure, shortened: as §2
HL-60 [15] = assay: Cell cycle arrest in human HL60 cells assessed as accumulation at S phase at 1 uM after 24 hrs using propidium iodide staining by flow cytometry; format: functional, cell-based; procedure, shortened: as §1
HL-60 [16] = assay: Inhibition of survivin expression in human HL60 cells at 1 uM after 24 hrs by Western blotting; format: functional, cell-based; procedure, shortened: as §3
SiHa [17] = assay: Growth inhibition of human SiHa cells at 10 uM by sulforhodamine B assay; format: functional; conditions: read-out: GI; procedure, shortened: as §2
HEp-2 = assay: Growth inhibition of human Hep2 cells at 10 uM by sulforhodamine B assay; format: functional; conditions: read-out: GI; procedure, shortened: as §2
SiHa [18] = assay: Induction of apoptosis in human SiHa cells assessed as DNA ladder formation at 10 uM after 24 hrs by agarose gel electrophoresis; format: functional, cell-based; procedure, shortened: as §4
CV-1 = assay: Growth inhibition of african green monkey CV1 cells after 48 hrs by MTT assay; format: cell-based; conditions: Chlorocebus aethiops, CV-1, 48 h
[19] = Growth inhibition of human 502713 cells at 10 uM by sulforhodamine B assay; format: functional; conditions: read-out: GI; procedure, shortened: as §2
HL-60 [20] = assay: Induction of apoptosis in human HL60 cells assessed as decrease in mitochondrial membrane potential at 1 uM after 24 hrs using rhodamine 123 staining by flow cytometry; format: functional
Procedure, shortened: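 HL-60 cells (1 x 10^5 per 1.5 mL) treated 24 h, then stained with rhodamine-123 (5 µg/mL final) for 1 h. Washed, and propidium iodide (5 µg/mL) added just before reading. FL-1 fluorescence from 10,000 events; percentage of low Rh-123 cells taken as loss of membrane potential. Mean ± SD, n=3.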

HL-60 [21] = assay: Induction of apoptosis in human HL60 cells assessed as non-viable necrotic cells at 1 uM after 24 hrs using Annexin V-FITC and propidium iodide staining by flow cytometry relative to control; format: functional; procedure, shortened: as §5
HL-60 [22] = assay: Induction of apoptosis in human HL60 cells assessed as DNA ladder formation at 1 uM after 24 hrs by agarose gel electrophoresis; format: functional, cell-based; procedure, shortened: as §4
SW-620 = assay: Growth inhibition of human SW620 cells at 10 uM by sulforhodamine B assay; format: functional; conditions: read-out: GI; procedure, shortened: as §2
HL-60 [23] = assay: Induction of apoptosis in human HL60 cells assessed as caspase3 activation using DEVD-AFC as substrate at 1 uM after 24 hrs by fluorimetry relative to control; format: functional; procedure, shortened: as §6
SiHa [24] = assay: Growth inhibition of human SiHa cells after 48 hrs by MTT assay; format: functional, cell-based
HL-60 [25] = assay: Induction of apoptosis in human HL60 cells assessed as caspase9 activation using LEHD-AMC as substrate at 1 uM after 24 hrs by fluorimetry relative to control; format: functional; procedure, shortened: as §6
HL-60 [26] = assay: Inhibition of NF-kappaB expression in human HL60 cells at 1 uM after 24 hrs by Western blotting; format: functional, cell-based; procedure, shortened: as §3
A549 = assay: Growth inhibition of human A549 cells at 10 uM by sulforhodamine B assay; format: functional; conditions: read-out: GI; procedure, shortened: as §2

Compound: O=C(Nc1nc2ccc([N+](=O)[O-])cc2s1)c1cccnc1Nc1ccc(F)cc1
- Activity (HL-60 [1]): inactive
- inhibition of growth at 10 µM (IMR-32): 33%
- Activity (HL-60 [2]): inactive
- Activity (HL-60 [3]): Active
- Activity (HeLa): inactive
- Activity (HL-60 [4]): 60%
- Activity (HL-60 [5]): 9%
- Activity (HL-60 [6]): 5%
- inhibition of growth at 10 µM (OVCAR-5): 53%
- selectivity ratio [7]: 50
- inhibition of growth at 10 µM (DU-145): 51%
- Activity (HL-60 [8]): inactive
- Activity (HL-60 [9]): inactive
- Activity (HL-60 [10]): Active
- inhibition (HL-60 [11]): Active
- pIC50 (HL-60 [12]): 6.52
- inhibition (HL-60 [13]): inactive
- Activity (HL-60 [14]): 16%
- inhibition of growth at 10 µM (HCT-15): 55%
- inhibition of growth at 10 µM (SK-N-SH): 63%
- Activity (HL-60 [15]): inactive
- inhibition (HL-60 [16]): Active
- inhibition of growth at 10 µM (SiHa [17]): 23%
- inhibition of growth at 10 µM (HEp-2): 52%
- Activity (SiHa [18]): inactive
- pIC50 (CV-1): 4.82
- inhibition of growth at 10 µM [19]: 66%
- Activity (HL-60 [20]): Active
- Activity (HL-60 [21]): 45%
- Activity (HL-60 [22]): Active
- inhibition of growth at 10 µM (SW-620): 67%
- Activity (HL-60 [23]): inactive
- pIC50 (SiHa [24]): 5.15
- Activity (HL-60 [25]): inactive
- inhibition (HL-60 [26]): inactive
- inhibition of growth at 10 µM (A549): 18%
